Published values of several laboratories.
Lines come from different studies, so protocols differ.
SIRT3: NAD-dependent protein deacetylase sirtuin-3, mitochondrial (SIRT3, Homo sapiens, UniProt Q9NTG7)
DRD1: D(1A) dopamine receptor (DRD1, Homo sapiens, UniProt P21728)
MAP3K9: Mitogen-activated protein kinase kinase kinase 9 (MAP3K9, Homo sapiens, UniProt P80192)
PTGS1: Prostaglandin G/H synthase 1 (PTGS1, Ovis aries, UniProt P05979)
TAF1 BD2: Transcription initiation factor TFIID subunit 1, BD2 (TAF1, Homo sapiens, UniProt P21675)

| target | effect on | mode | technique | concentration | quantity | value | Compound |
| --- | --- | --- | --- | --- | --- | --- | --- |
| SIRT3 | enzyme activity | inhibitor | fluorescence | 200 µM | inhibition | 0.8% | CCCCCC1CC(=O)c2ccccc2O1 (centres unmarked) |
| Bromodomain adjacent to zinc finger domain protein 2B, bromodomain (BAZ2B, Homo sapiens, UniProt Q9UIF8) | thermal stability |  | DSF | 10 µM | ΔTm | 0.21 °C | C[S+]([O-])c1ccc(-c2nc(-c3ccncc3)c(-c3ccc(F)cc3)[nH]2)cc1 (centres unmarked) |
| DRD1 | cell-free assay |  |  | 10 µM | inhibition | -7.2% | COc1cc(NC(C)=O)c(Cl)cc1C(=O)Nc1nccs1 |
| Transcription initiation factor TFIID subunit 1-like (TAF1L, Homo sapiens, UniProt Q8IZX4) | enzyme activity | inhibitor |  | 1 µM | activity vs control | 91% | Cc1ccc(C(=O)NCc2ccsc2)cc1C#Cc1cn(C(C)C)c2ncnc(N)c12 |
| MAP3K9 | enzyme activity | inhibitor | radiometric | 1 µM | remaining activity | 21% | Cc1nn(CC(F)(F)F)cc1Nc1ncc(Br)c(NCCCNC(=O)C2CCC2)n1 |
| Mitogen-activated protein kinase kinase kinase 6 (MAP3K6, Homo sapiens, UniProt O95382) | cell-free assay | inhibitor |  | 20 µM | remaining signal | 20% | Nc1ncnc2occ(-c3ccc(NC(=O)Nc4cc(C(F)(F)F)ccc4F)cc3)c12 |
| Serine/threonine-protein kinase MRCK alpha (CDC42BPA, Homo sapiens, UniProt Q5VT25) | enzyme activity | inhibitor |  | 0.1 µM | remaining activity | 66% | CCCOc1ccc(OC)c(F)c1C(=O)c1ccc(C(=O)N[C@@H]2CNC[C@H]2NC(=O)c2ccc3[nH]ncc3c2)cc1 |
| PTGS1 | enzyme activity | inhibitor | mass spectrometry |  | kinact | 0.0103 s⁻¹ | CCCCCCNC(=O)c1ccccc1SC(C)=O |
| SIRT3 | enzyme activity | inhibitor |  | 100 µM | inhibition | 16% | CCOCCOCCOCCNC(=S)NCCCC[C@H](NS(C)(=O)=O)C(=O)N[C@@H](C)C(=O)N[C@@H](CCCNC(=N)N)C(N)=O |
| PTGS1 | enzyme activity | inhibitor |  |  | kinact | 0.000417 s⁻¹ | C#CCNC(=O)c1ccccc1SC(C)=O |
| TAF1 BD2 | thermal stability |  | DSF | 10 µM | ΔTm | -0.06 °C | Oc1ccc(-c2nc(-c3ccncc3)c(-c3ccc(F)cc3)[nH]2)cc1 |
| Serine/threonine-protein kinase MARK1 (MARK1, Homo sapiens, UniProt Q9P0L2) | enzyme activity | inhibitor | radiometric | 1 µM | remaining activity | 102% | NS(=O)(=O)c1ccc(CNc2ccnc(Nc3cccc(CN4CCOCC4)c3)n2)cc1 |
| SIRT3 | enzyme activity | inhibitor | fluorescence | 200 µM | inhibition | 6.7% | CCCCCC1CC(=O)c2cccc(Br)c2O1 (centres unmarked) |
| Ephrin type-A receptor 3 (EPHA3, Homo sapiens, UniProt P29320) | enzyme activity | inhibitor | FRET | 0.1 µM | inhibition | -6% | CN(C)C1CCN(CC#Cc2nn(C3CCCC3)c3nc(NCc4ccccc4)ncc23)C1 (centres unmarked) |
| Transcription initiation factor TFIID subunit 1-like, BD1 (TAF1L, Homo sapiens, UniProt Q8IZX4) | thermal stability |  | DSF | 10 µM | ΔTm | -0.2 °C | Cc1cc2c(cc1N1C(=O)c3cccc4c(Cl)ccc(c34)C1=O)n(C)c(=O)n2C |
| MAP3K9 | enzyme activity | inhibitor | radiometric | 1 µM | remaining activity | 0% | O=C(NCCCNc1nc(Nc2cccc(NC(=O)N3CCCC3)c2)ncc1Br)C1CCC1 |
| DRD1 | cell-free assay |  |  | 10 µM | inhibition | 21.2% | Oc1cccc(Nc2nc(-c3ccc(F)cc3F)cs2)c1 |
| Transcription initiation factor TFIID subunit 1-like, BD2 (TAF1L, Homo sapiens, UniProt Q8IZX4) | binding |  | competition with immobilised ligand | 1 µM | remaining binding | 77% | NS(=O)(=O)c1ccc(Nc2nc(-c3ccc(F)cc3)c3ccccc3n2)cc1 |
| PTGS1 | enzyme activity | inhibitor | mass spectrometry |  | kinact | 0.0367 s⁻¹ | CCCCC#CCNC(=O)c1ccccc1SC(C)=O |
| TAF1 BD2 | thermal stability |  | DSF | 10 µM | ΔTm | 0.28 °C | Cc1cnc(Nc2ccc(OCCN3CCCC3)cc2)nc1Nc1cccc(S(=O)(=O)NC(C)(C)C)c1 |
